Drawing on ChEMBL document CHEMBL2169799, “Synthesis and characterization of a novel prostate cancer-targeted phosphatidylinositol-3-kinase inhibitor prodrug” (J Med Chem, 2012), this text covers inhibition, Activity and Drug metabolism for 2 compounds.

Structures are written as SMILES. The source made the active and inactive calls. The calls are words filed in the database; no cut-off is given here. *1 amine or outer side, *2 acyl side, *3 side chain or, on linkers, in order; H or OH if unused. Where a SMILES comes first, the peptide text is derived from it. The star is where a group is joined. X1 = O=c1cc(N2CCOCC2)oc2c(-c3ccc(CO*)cc3)cccc12; Morpholide = C1CN(*)CCO1; CO = O=C([*:1])[*:2]

Data set [1] relates to BT-549. Put plainly: Inhibition of PI3 kinase in human BT549 cells assessed as complete reduction of p-Akt T308 level at 30 µM after 30 mins by Western blotting. Format: cell-based. (In general: A western blot detects proteins with antibodies after separation by electrophoresis.)
Data set [2] concerns C4-2. Put plainly: Inhibition of PI3 kinase in human C4-2 cells assessed as complete reduction of p-Akt T308 level at 30 µM after 30 mins by Western blotting. Format: cell-based.
The test system of data set [3] is BT-549. Nature of the data set: Inhibition of PI3 kinase in human BT549 cells assessed as reduction of p-Akt T308 level after 30 mins by Western blotting. The format is cell-based.
For data set [4], the system named is C4-2. Nature of the data set: Inhibition of PI3 kinase in human C4-2 cells assessed as reduction of p-Akt T308 level after 30 mins by Western blotting. Format: cell-based.
The subject of data set [5] is BT-549. Nature of the data set: Inhibition of PI3 kinase in human BT549 cells exposed to 10 uM compound pre-incubated in absence of PSA for 6 hrs assessed as reduction of p-Akt T308 levels after 30 mins by Western blotting. The format is cell-based. An outline of the steps:
(§1)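 Compound pre-incubated 6 h at 37 °C in 50 mM Tris-HCl, 0.1 M NaCl, pH 7.8 with purified active human semen PSA (0–104 ng/mL), then added to BT-549 cells for 30 min, DMSO control; p-Akt T308 Western blot, three independent experiments.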

The subject of data set [6] is LNCaP C4-2. Nature of the data set: Induction of apoptosis in human C4-2 cells expressing Luc-BAD assessed as increase in cleavage of PARP at 3 to 50 uM after 6 hrs by Western blotting. Format: functional, cell-based. An outline of the steps: (§2)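 C4-2LucBAD cells seeded 4×10^5 per 6 cm dish, grown 48 h in RPMI 1640/10% FBS to ~80% confluence, then serum-free 18 h; treated 6 h (DMSO control). Caspase 3 fluorescence read every 15 min for 1 h, arbitrary units, means ± SEM, n=2; cleaved PARP (89 kDa) by Western blot of same samples.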

Data set [7] relates to LNCaP C4-2. Put plainly: Induction of apoptosis in human C4-2 cells expressing Luc-BAD assessed as increase in caspase activity at 3 to 50 uM after 6 hrs by Caspase 3 assay. The format is functional, cell-based. In outline: as §2
Data set [8] deals with C4-2. Put plainly: Inhibition of PI3 kinase in human C4-2 cells expressing Luc-BAD assessed as reduction of p-Akt T308 level after 3 hrs by Western blotting. Format: cell-based. An outline of the steps: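 Serum-free C4-2LucBAD cells (18 h starvation, RPMI 1640 base) dosed over a concentration range for 3 h, PBS control; p-Akt T308 immunoblot of lysates.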
A short description of data set [9]: Prodrug activation in medium conditioned with human BT549 cells assessed as concentration of 4-(2-morpholino-4-oxo-4H-chromen-8-yl) benzyl-2-amino-4-methylpentanoate at 30 uM from 30 mins to 6 hrs by LC-ESI-MS analysis. Format: cell-based. The settings on record: bt-549, 30 µM. In outline:
(§3)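 Serum-free C4-2 or BT-549 cultures given compound, PBS control; media sampled at 30 min, 3 and 6 h. Released drug quantified by C18 UHPLC (water/methanol, 0.1% formic acid gradient) with positive ESI high-resolution Orbitrap MS at mass 496.2569, against standard curve; means ± SEM, n=3.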

A short description of data set [10]: Prodrug activation in medium conditioned with human C4-2 cells assessed as concentration of 4-(2-morpholino-4-oxo-4H-chromen-8-yl) benzyl-2-amino-4-methylpentanoate at 30 uM from 30 mins to 6 hrs by LC-ESI-MS analysis. Format: cell-based. The settings on record: c4-2, 30 µM. An outline of the steps: as §3
In data set [11] the test system is BT-549. Put plainly: Inhibition of PI3 kinase in human BT549 cells assessed as reduction of p-Akt T308 level at 30 uM after 30 mins to 6 hrs by Western blotting. The format is cell-based. An outline of the steps: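 Serum-free BT-549 cells (RPMI 1640, 10% FBS, insulin during growth) exposed from 30 min to 6 h, PBS control; p-Akt T308 Western blot of cleared lysates, representative of three independent experiments.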

The test system of data set [12] is C4-2. Nature of the data set: Inhibition of PI3 kinase in human C4-2 cells assessed as reduction of p-Akt T308 level at 30 uM by Western blotting. Format: cell-based. The settings on record: TDE = time-dependent effect.
In data set [13] the test system is BT-549. Nature of the data set: Inhibition of PI3 kinase in human BT549 cells assessed as reduction of p-Akt T308 level after 3 hrs by Western blotting. The format is cell-based. An outline of the steps: (§4)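 Cells at ~80% confluence (48 h after seeding 4×10^5 per 6 cm dish), kept serum-free (LNCaP in T-Medium with 2.5% FBS; U-87 MG in DMEM) and dosed over a concentration range for 3 h, PBS control; p-Akt T308 by Western blot, three independent experiments.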

Another data set deals with U-87. Nature of the data set: Inhibition of PI3 kinase in human U-87 cells assessed as reduction of p-Akt T308 level after 3 hrs by Western blotting. Format: cell-based. An outline of the steps: as §4
Data set [14] relates to C4-2. Nature of the data set: Inhibition of PI3 kinase in human C4-2 cells assessed as reduction of p-Akt T308 level after 3 hrs by Western blotting. The format is cell-based.
For a further data set, the system named is LNCaP. Nature of the data set: Inhibition of PI3 kinase in human LNCaP cells assessed as reduction of p-Akt T308 level after 3 hrs by Western blotting. The format is cell-based. In outline: as §4
Data set [15] concerns BT-549. Put plainly: Inhibition of PI3 kinase in human BT549 cells exposed to 10 uM compound pre-incubated with 0.5 to 10^4 ng/mL PSA for 6 hrs assessed as reduction of p-Akt T308 levels after 30 mins by Western blotting. The format is cell-based. An outline of the steps: as §1
The subject of data set [16] is BT-549. Nature of the data set: Inhibition of PI3 kinase in human BT549 cells exposed to BT549 cells conditioned medium pre-incubated with compound for 6 hrs assessed as reduction of p-Akt T308 level by Western blotting. Format: cell-based. An outline of the steps: (§5)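 Compound incubated 6 h at 37 °C, 5% CO2 in serum-free medium on C4-2 or BT-549 cells; medium then transferred to BT-549 cells for 3 h, PBS control; p-Akt T308 by Western blot.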

Data set [17] deals with BT-549. Put plainly: Inhibition of PI3 kinase in human BT549 cells exposed to C4-2 cells conditioned medium pre-incubated with compound for 6 hrs assessed as reduction of p-Akt T308 level by Western blotting. Format: cell-based. In outline:
as §5

Regarding `CC(C)C[C@H](N)C(=O)OCc1ccc(-c2cccc3c(=O)cc(N4CCOCC4)oc23)cc1`, the inhibition entry in the data set with BT-549 [1] and in the data set with C4-2 [2] was “Active” throughout. Moreover, the inhibition entry with BT-549 [3] and in the data set with C4-2 [4] was “Dose-dependent effect” throughout.

As to `CC(C)C[C@H](NC(=O)[C@H](CCCCN)NC(=O)[C@H](CO)NC(=O)[C@H](CO)NC(=O)[C@H](Cc1cnc[nH]1)NC(=O)[C@H](CCC(=O)O)NC(=O)[C@H](CC(C)C)NC(=O)N1CCOCC1)C(=O)N[C@@H](CCC(N)=O)C(=O)N[C@@H](CC(C)C)C(=O)OCc1ccc(-c2cccc3c(=O)cc(N4CCOCC4)oc23)cc1` ({Morpholide-CO}-LEHSSKLQL-X1), the inhibition entry in the data set with BT-549 [5], in the data set with BT-549 [11], in the data set on BT-549 [13], in the data set with U-87 and with BT-549 [16] was “inactive” in each case. The result in the data set on LNCaP C4-2 [6] and in the data set with LNCaP C4-2 [7] was Active. Besides, the inhibition entry in the data set with C4-2 [8] was “Dose-dependent effect”; with C4-2 [12], “tde”; in the data set on C4-2 [14] it was “Dose-dependent effect”; with LNCaP, “Dose-dependent effect”. For the same compound, the Drug metabolism result in data set [9] was “Not Active”; in data set [10], “Active”. Besides, the inhibition result in the data set on BT-549 [15] and in the data set with BT-549 [17] was “Active” in each case.
